The record followed here is ChEMBL document CHEMBL1955829, “Synthesis and biological evaluation of 4β-sulphonamido and 4β-[(4'-sulphonamido)benzamide]podophyllotoxins as DNA topoisomerase-IIα and apoptosis inducing agents” (2012).

Calls of active or inactive are those of the source. The rule behind the calls is not given here.

In one experiment the test system is ZR-75-1. As to the kind of experiment: Growth inhibition of human ZR-75-1 cells after 48 hrs by sulforhodamine B assay. The conditions noted are these: ZR-75-1, 48 h. The experiment is classed as functional. In a few lines:
(§1)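 Cells grown in DMEM with 10% FBS and 2 mM L-glutamine, plated at densities set by doubling time, and held 24 h before dosing. Exposure was 48 h to 0.1, 1, 10 and 100 µM in triplicate wells. Cells fixed with cold TCA (final 10%) 60 min at 4 °C and stained with 0.4% SRB 20 min. Bound dye eluted in 10 mM Tris base and read at 540 nm (690 nm reference). GI50 is the concentration giving 50% reduction in net protein gain versus control; values are the mean of three determinations.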
Background: Sulforhodamine B stains cellular protein and so reports cell mass.

For a further experiment, the system named is MCF7. As to the kind of experiment: Growth inhibition of human MCF7 cells after 48 hrs by sulforhodamine B assay. It counts as functional. The conditions noted are these: MCF7, 48 h. In a few lines: as §1
For experiment [1], the system named is COLO 205. Description: Growth inhibition of human COLO205 cells after 48 hrs by sulforhodamine B assay. It counts as functional. The conditions noted are these: COLO 205, 48 h. In a few lines: as §1
The next experiment deals with HOP-62. As to the kind of experiment: Growth inhibition of human HOP62 cells after 48 hrs by sulforhodamine B assay. The experiment is classed as functional. The conditions noted are these: HOP-62, 48 h. In a few lines: as §1
For experiment [2], the system named is COLO 205. As to the kind of experiment: Cytotoxicity against human COLO205 cells at 4 uM after 24 hrs by MTT assay. It counts as functional, cell-based. In a few lines:
(§2)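 Colo-205 cells plated at 10,000 per well, left overnight, then exposed 24 h at 2, 4 or 8 µM. MTT added for 2 h at 37 °C, formazan dissolved in extraction buffer, and optical density read at 570 nm against untreated cells.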
For orientation: Tetrazolium dyes change colour on reduction, which living cells bring about.

Experiment [3] deals with COLO 205. As to the kind of experiment: Cytotoxicity against human COLO205 cells at 8 uM after 24 hrs by MTT assay. It counts as functional, cell-based. In short, it runs like this:
as §2

Experiment [4] relates to COLO 205. Description: Cell cycle arrest in human COLO205 cells assessed as accumulation at G2/M phase at 4 uM after 24 hrs by FACS analysis (reference value: 25.92%). The experiment is classed as functional. In short, it runs like this:
(§3)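 Colo-205 cells seeded at […] per 60 mm dish and treated 24 h at 4 µM; TSA arm used TSA at 4 µM for 12 h. Cells trypsinised, fixed in ice-cold 70% ethanol 30 min at 4 °C, RNase 1 mg/mL 30 min at 37 °C, then propidium iodide/citrate/Triton stain. DNA content of 20,000 events read by flow cytometry; phase percentages from histograms.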
For orientation: Flow cytometry measures light scatter and fluorescence of single cells or particles in a stream.

The test system of experiment [5] is COLO 205. Description: Cell cycle arrest in human COLO205 cells assessed as accumulation at G1 phase at 4 uM after 24 hrs by FACS analysis in presence of HDAC inhibitor, trichostatin A (reference value: 70.57%). The experiment is classed as functional. In short, it runs like this:
as §3

Experiment [6] relates to COLO 205. As to the kind of experiment: Cell cycle arrest in human COLO205 cells assessed as accumulation at S phase at 4 uM after 24 hrs by FACS analysis in presence of HDAC inhibitor, trichostatin A (reference value: 7.89%). The experiment is classed as functional. In a few lines:
as §3

In experiment [7] the test system is COLO 205. Description: Down regulation of topoisomerase 2alpha in human COLO205 cells at 4 uM after 24 hrs by Western blotting analysis. It counts as functional, cell-based. In short, it runs like this:
(§4)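 Colo-205 cells treated 24 h at 4 µM and lysed in ice-cold RIPA with protease inhibitors and NaF. Protein measured by Bradford; 50 µg per lane run on 12% SDS-PAGE and transferred to PVDF. Membrane blocked 2 h, primary antibody (topo-IIα/β, p21, p16, pro-caspase-3, NF-kB p65) overnight at 4 °C, HRP secondary 1:2000 for 1 h, chemiluminescence detection; β-actin as loading control. Reduced procaspase-3 taken as caspase-3 activation.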

Experiment [8] deals with COLO 205. As to the kind of experiment: Up-regulation of topoisomerase 2alpha in human COLO205 cells at 4 uM after 24 hrs by Western blotting analysis in presence of HDAC inhibitor, trichostatin A. It counts as functional, cell-based. In a few lines: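 Colo-205 cells exposed 24 h to test agent plus TSA, each at 4 µM. Western blot of lysates probed for topo-IIα, with β-actin as loading control.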

In experiment [9] the test system is COLO 205. As to the kind of experiment: Induction of apoptosis in human COLO205 cells assessed as increase in caspase 3 activation at 4 uM after 24 hrs by ELISA. The experiment is classed as functional, cell-based.
Experiment [10] has as its system COLO 205. As to the kind of experiment: Induction of apoptosis in human COLO205 cells assessed as increase in caspase 3 activation at 4 uM after 24 hrs by Western blotting analysis. It counts as functional, cell-based. In short, it runs like this:
as §4

The test system of experiment [11] is COLO 205. Description: Induction of apoptosis in human COLO205 cells assessed as down regulation of Bcl-2 at 4 uM after 24 hrs by ELISA. The experiment is classed as functional, cell-based. In a few lines:
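Colo-205 cells treated 24 h at 4 µM, with etoposide and camptothecin as controls. Lysates added to Bcl2-antibody-coated wells, followed by a biotin-conjugated anti-human Bcl2 monoclonal antibody, in a Bcl2 ELISA.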

In experiment [12] the test system is COLO 205. Description: Down regulation of topoisomerase 2beta in human COLO205 cells at 4 uM after 24 hrs by Western blotting analysis. The experiment is classed as functional, cell-based. In a few lines:
as §4

The target of experiment [13] is DNA topoisomerase 2-beta (Mus musculus) (UniProt Q64511). As to the kind of experiment: Inhibition of topoisomerase 2beta in mouse embryonic fibroblasts after 1.5 hrs by comet assay. The conditions noted are these: concentration not given here.
DNA topoisomerase 2-beta (Mus musculus), sequence (Q64511 whole entry): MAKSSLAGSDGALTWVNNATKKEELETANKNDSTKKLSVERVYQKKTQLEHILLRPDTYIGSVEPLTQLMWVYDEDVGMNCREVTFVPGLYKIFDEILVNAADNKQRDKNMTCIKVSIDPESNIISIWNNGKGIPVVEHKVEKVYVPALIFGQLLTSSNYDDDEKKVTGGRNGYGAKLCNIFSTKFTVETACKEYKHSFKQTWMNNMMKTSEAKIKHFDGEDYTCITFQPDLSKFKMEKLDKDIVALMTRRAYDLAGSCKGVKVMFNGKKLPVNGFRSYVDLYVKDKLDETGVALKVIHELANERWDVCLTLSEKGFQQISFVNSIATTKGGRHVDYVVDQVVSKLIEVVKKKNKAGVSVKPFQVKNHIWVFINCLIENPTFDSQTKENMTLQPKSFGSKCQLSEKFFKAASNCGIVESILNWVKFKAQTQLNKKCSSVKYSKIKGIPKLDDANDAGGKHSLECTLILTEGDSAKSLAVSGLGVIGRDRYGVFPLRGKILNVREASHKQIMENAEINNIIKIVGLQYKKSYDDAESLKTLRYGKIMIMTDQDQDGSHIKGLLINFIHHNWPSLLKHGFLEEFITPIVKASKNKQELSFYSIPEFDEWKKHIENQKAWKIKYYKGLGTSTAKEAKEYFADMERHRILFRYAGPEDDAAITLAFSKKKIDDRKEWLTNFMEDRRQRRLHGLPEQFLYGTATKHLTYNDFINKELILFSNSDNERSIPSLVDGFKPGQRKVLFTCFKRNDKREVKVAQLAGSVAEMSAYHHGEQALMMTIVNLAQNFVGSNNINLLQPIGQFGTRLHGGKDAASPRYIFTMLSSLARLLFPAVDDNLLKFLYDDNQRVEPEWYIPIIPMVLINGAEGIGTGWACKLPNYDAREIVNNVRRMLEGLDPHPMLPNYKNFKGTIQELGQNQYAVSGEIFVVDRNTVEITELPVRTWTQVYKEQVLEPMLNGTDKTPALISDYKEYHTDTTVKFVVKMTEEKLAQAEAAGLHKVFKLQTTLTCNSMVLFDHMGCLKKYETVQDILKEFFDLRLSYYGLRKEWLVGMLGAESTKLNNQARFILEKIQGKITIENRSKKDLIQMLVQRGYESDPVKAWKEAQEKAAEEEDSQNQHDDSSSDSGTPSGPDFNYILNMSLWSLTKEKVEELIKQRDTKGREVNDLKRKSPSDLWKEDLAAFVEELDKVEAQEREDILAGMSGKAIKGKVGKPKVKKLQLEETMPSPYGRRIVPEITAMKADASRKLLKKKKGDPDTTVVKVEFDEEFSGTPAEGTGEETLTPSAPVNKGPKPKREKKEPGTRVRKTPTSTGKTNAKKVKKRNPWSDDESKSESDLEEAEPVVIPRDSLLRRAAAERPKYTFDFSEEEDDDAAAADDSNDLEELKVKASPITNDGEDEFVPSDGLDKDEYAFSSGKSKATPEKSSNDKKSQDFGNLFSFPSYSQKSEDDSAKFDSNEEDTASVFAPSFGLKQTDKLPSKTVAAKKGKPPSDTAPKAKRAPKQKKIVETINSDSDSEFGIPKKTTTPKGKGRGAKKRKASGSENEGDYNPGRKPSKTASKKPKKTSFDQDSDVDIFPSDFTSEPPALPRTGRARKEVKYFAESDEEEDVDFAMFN

Take `COC(=O)c1sccc1S(=O)(=O)N[C@@H]1c2cc3c(cc2[C@@H](c2cc(OC)c(OC)c(OC)c2)[C@H]2C(=O)OC[C@@H]21)OCO3`: the GI50 – broadly, the concentration giving 50% growth inhibition – with ZR-75-1 was determined as 60 nM; in the experiment with MCF7, 180 nM; in the experiment with COLO 205 [1], 40 nM; in the experiment with HOP-62, 40 nM. Also, the result in the experiment with COLO 205 [2], in the experiment on COLO 205 [3], in the experiment with COLO 205 [7], in the experiment with COLO 205 [8], with COLO 205 [9] and in the experiment with COLO 205 [10] was Active. Moreover, the outcome with COLO 205 [11] was Active. Also, in the experiment on COLO 205 [4], the “Percentage of cells in G2/M phase” value was found to be 40.57%. Besides, the Activity in the experiment on COLO 205 [5] turned out to be 18.8%; in the experiment on COLO 205 [6], 7.85%.

Take `COc1cc([C@@H]2c3cc4c(cc3[C@@H](O[C@@H]3O[C@@H]5CO[C@@H](C)O[C@H]5[C@H](O)[C@H]3O)[C@H]3COC(=O)[C@H]23)OCO4)cc(OC)c1O` [ETOPOSIDE]: the GI50 with ZR-75-1 came out at 200 nM; in the experiment with MCF7 it was 2110 nM; with COLO 205 [1] it was 130 nM; in the experiment on HOP-62 it was 800 nM. In addition, the outcome in the experiment on COLO 205 [2], in the experiment with COLO 205 [3], with COLO 205 [12], in the experiment with COLO 205 [8], in the experiment on COLO 205 [9] and with COLO 205 [10] was Active. Further, the result with COLO 205 [11] was Active. In addition, the “Percentage of cells in G2/M phase” value with COLO 205 [4] was 74.27%. In addition, the Activity in the experiment on COLO 205 [5] was determined as 21.74%; in the experiment with COLO 205 [6], 8.55%. For the same molecule, the inhibition (commonly the relative decrease from the control value, in per cent) in experiment [13] was determined as 100%.
